Measured values from different studies.
Each line is one published result; the experiments were not run side by side.

Structure (SMILES)	tested on	test	test system	conditions	quantity	result
CC(C)C[C@H](NC(=O)[C@H](CC(C)C)NC(=O)[C@H](CCCCN)NC(=O)[C@H](CCCCN)NC(=O)[C@H](CC(C)C)NC(=O)[C@H](CC(C)C)NC(=O)[C@H](CCCCN)NC(=O)[C@H](CCCCN)NC(=O)[C@H](CC(C)C)NC(=O)[C@H](CC(C)C)NC(=O)[C@H](CCCCN)NC(=O)[C@H](CCCCN)NC(=O)[C@H](CC(C)C)NC(=O)[C@@H](N)CCC(=O)O)C(N)=O	HCCC9810	cell growth or viability, CCK-8	–	–	IC50	8870 nM
C[C@@H]1CC[C@H]2[C@@H](C)C(=O)O[C@@H]3O[C@@]4(C)CC[C@@H]1[C@]32OO4	Plasmodium falciparum	parasite growth	DD2	drug-resistant strain, blood stage	IC50	8.9 nM
CC(C)C[C@H](NC(=O)[C@H](CC(C)C)NC(=O)[C@H](CCCCN)NC(=O)[C@H](CCCCN)NC(=O)[C@H](CC(C)C)NC(=O)[C@H](CCC(=O)O)NC(=O)[C@H](CCCCN)NC(=O)[C@H](CCCCN)NC(=O)[C@H](CC(C)C)NC(=O)[C@H](CC(C)C)NC(=O)[C@H](CCCCN)NC(=O)[C@H](CCCCN)NC(=O)[C@H](CC(C)C)NC(=O)[C@@H](N)CC(C)C)C(N)=O	HCCC9810	cell growth or viability, CCK-8	–	–	IC50	24600 nM
N=C(CC(O)c1cc2c(F)cc(F)cc2c2cc(C(F)(F)F)ccc12)NC1CC(F)(F)C1 (stereo not drawn)	Plasmodium falciparum	parasite growth, ELISA	3D7	72 h, blood stage	IC50	80.2 nM
N.N.[Cl][Pt][Cl]	RS4-11	cell growth or viability, ATP luminescence	–	72 h	IC50	610 nM
CCN(CC)CCOc1ccc2c(c1)C(=O)c1cc(OCCN(CC)CC)ccc1-2	Plasmodium falciparum	parasite growth	DD2	drug-resistant strain, blood stage	IC50	556 nM
N=C(CC(O)c1cc2c(F)cc(F)cc2c2cc(C(F)(F)F)ccc12)Nc1nnc(-c2ccc(F)cc2)o1 (stereo not drawn)	Plasmodium falciparum	parasite growth, ELISA	3D7	72 h, blood stage	IC50	> 37000 nM
Cc1ccc(N(CC2=NCCN2)c2cccc(O)c2)cc1	Plasmodium falciparum	parasite growth	K1	drug-resistant strain, blood stage	IC50	189000 nM
CC(=O)N[C@H]1[C@@H](O[C@@H]2O[C@H](C[C@@H](O)[C@H]3O[C@@H](n4ccc(=O)[nH]c4=O)[C@H](O)[C@@H]3O)[C@H](O)[C@H](O)[C@H]2NC(=O)/C=C/CCCCCCCCCC(C)C)O[C@H](CO)[C@@H](O)[C@@H]1O	MDA-MB-453	cell growth or viability, WST-1	–	–	IC50	160 nM
N=C(CC(O)c1cc2c(F)cc(F)cc2c2cc(C(F)(F)F)ccc12)Nc1ccccc1I (stereo not drawn)	Plasmodium falciparum	parasite growth, ELISA	3D7	72 h, blood stage	IC50	10.9 nM
CC(C)C[C@H](NC(=O)[C@H](CC(C)C)NC(=O)[C@H](CCCCN)NC(=O)[C@H](CCCCN)NC(=O)[C@H](CC(C)C)NC(=O)[C@H](CC(C)C)NC(=O)[C@H](CCCCN)NC(=O)[C@H](CCCCN)NC(=O)[C@H](CC(C)C)NC(=O)[C@H](CCC(=O)O)NC(=O)[C@H](CCCCN)NC(=O)[C@H](CCCCN)NC(=O)[C@H](CC(C)C)NC(=O)[C@@H](N)CC(C)C)C(N)=O	HCCC9810	cell growth or viability, CCK-8	–	–	IC50	9400 nM
N=C(CC(O)c1cc2c(F)cc(F)cc2c2cc(C(F)(F)F)ccc12)Nc1nc2ccccc2[nH]1 (stereo not drawn)	Plasmodium falciparum	parasite growth, ELISA	3D7	72 h, blood stage	IC50	5590 nM
CCN1CCN(Cc2ccc(Nc3nc4ccc(Oc5ccnc(NC(=O)C6CCN(C)CC6)c5)cc4n3C)cc2C(F)(F)F)CC1	Plasmodium falciparum	parasite growth, SYBR Green	3D7	blood stage	EC50	210 nM
N#Cc1ccc(NC(=N)CC(O)c2cc3c(F)cc(F)cc3c3cc(C(F)(F)F)ccc23)cc1 (stereo not drawn)	Plasmodium falciparum	parasite growth, ELISA	3D7	72 h, blood stage	IC50	24.7 nM
COc1ccc2cc1Oc1ccc(cc1)C[C@H]1c3c(cc4c(c3Oc3cc5c(cc3OC)CCN(C)[C@@H]5C2)OCO4)CCN1C	Plasmodium falciparum	parasite growth	K1	drug-resistant strain, blood stage	IC50	91.4 nM
